Test results taken from publication PMC11170203 (Saudi Pharmaceutical Journal : SPJ, 2024).

How the values were obtained:
[1] = DPPH radical scavenging assay
Outline: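 The test extract (6.25–400 ug/mL) is mixed 1:1 with 0.06 mM DPPH in absolute ethanol and incubated 30 min in the dark. Absorbance is read at 517 nm and corrected with a DPPH-free sample background. BHT is the standard. % inhibition = (Acontrol − Asample)/Acontrol × 100. IC50 comes from dose-response curves; three independent experiments, mean ± SD.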

[2] = Ferric reducing antioxidant power; settings: mean ± S.D. of three measurements
Outline: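 FRAP reagent is acetate buffer (300 mM, pH 3.6), TPTZ (10 mM in 40 mM HCl) and FeCl3·6H2O (20 mM) at 10:1:1, prewarmed 10 min at 37 °C. The test extract reacts with the reagent for 30 min at 37 °C, and Fe(II)-TPTZ is read at 593 nm. Values come from a ferrous sulfate calibration curve, as FeSO4 equivalents per g extract. Ascorbic acid is the reference; three independent experiments, mean ± SD.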

[3] = target: T1, hyaluronidase (Bos taurus, UniProt Q2YDK3); assay: Hyaluronidase enzyme inhibitory assay; format: biochemical; settings: concentration range 25–250 µg/mL
T1 sequence (Q2YDK3 36-553): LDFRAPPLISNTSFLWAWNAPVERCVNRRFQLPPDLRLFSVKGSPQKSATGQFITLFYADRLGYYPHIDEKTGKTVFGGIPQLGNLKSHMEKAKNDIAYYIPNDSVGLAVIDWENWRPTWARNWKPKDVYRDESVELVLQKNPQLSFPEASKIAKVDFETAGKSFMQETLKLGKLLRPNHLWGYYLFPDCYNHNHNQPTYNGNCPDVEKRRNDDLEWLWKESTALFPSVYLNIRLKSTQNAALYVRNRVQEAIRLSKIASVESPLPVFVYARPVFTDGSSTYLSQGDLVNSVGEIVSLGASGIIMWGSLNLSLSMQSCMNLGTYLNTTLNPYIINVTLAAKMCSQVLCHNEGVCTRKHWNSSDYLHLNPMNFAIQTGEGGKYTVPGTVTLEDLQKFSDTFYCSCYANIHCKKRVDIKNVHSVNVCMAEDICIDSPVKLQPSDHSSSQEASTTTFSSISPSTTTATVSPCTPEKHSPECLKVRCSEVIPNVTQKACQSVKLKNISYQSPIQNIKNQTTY
Outline: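 The test extract in 10% DMSO is incubated with hyaluronidase 10 min at 37 °C, then with CaCl2 (12.5 mM solution) for 10 min. Sodium hyaluronate is added for 40 min at 37 °C. NaOH (0.9 M) and sodium borate (0.2 M) are added and heated 3 min at 100 °C. PDMAB (67 mM) is added for 10 min at 37 °C, and absorbance is read at 585 nm. Tannic acid is the reference; IC50 comes from dose-response curves, three independent experiments.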

[4] = target: collagenase from Clostridium histolyticum; assay: Collagenase enzyme inhibitory assay; format: biochemical; settings: concentration range 15.63–1000 µg/mL
Outline: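 Clostridium histolyticum collagenase (0.1 mg/mL) is preincubated with the test extract in tricine buffer (50 mM tricine, 10 mM CaCl2, 400 mM NaCl, pH 7.5) for 20 min at 37 °C. FALGPA substrate (1 mM solution) is added, and absorbance is read at 335 nm after 15 min. EGCG is the positive control. IC50 is taken from dose-response curves of % inhibition, with three independent experiments.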

[5] = target: porcine pancreatic elastase (Sus scrofa, UniProt P00772); assay: Elastase enzyme inhibitory assay; format: biochemical; settings: concentration range 15.63–1000 µg/mL
Chain of porcine pancreatic elastase (P00772 27-266): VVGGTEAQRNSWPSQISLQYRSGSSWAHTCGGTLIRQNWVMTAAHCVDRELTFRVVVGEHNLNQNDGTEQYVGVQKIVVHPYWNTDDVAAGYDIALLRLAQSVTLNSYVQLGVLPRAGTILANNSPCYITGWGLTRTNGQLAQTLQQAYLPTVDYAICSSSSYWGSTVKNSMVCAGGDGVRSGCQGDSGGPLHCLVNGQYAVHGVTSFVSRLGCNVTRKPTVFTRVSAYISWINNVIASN
Outline: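 Porcine pancreatic elastase and the test extract in Tris-HCl (100 mM, pH 8.0) are incubated 5 min at 37 °C. The reaction is started with succinyl-Ala-Ala-Ala-p-nitroanilide (4.4 mM solution in Tris-HCl), and absorbance is read at 410 nm. EGCG is the positive control and distilled water the negative control. IC50 is taken from dose-response curves of % inhibition, with three independent experiments.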

Compound: Cc1cc(C(C)(C)C)c(O)c(C(C)(C)C)c1 [BHT, butylated hydroxytoluene]
- DPPH (IC50) ([1]; mean ± S.D. of three measurements): 20.721 ± 0.138 µg/mL
- DPPH radical scavenging IC50 ([1]; unit as printed in the results text): 20.72 ± 0.138 µg/mL

Compound: O=C1O[C@H]([C@@H](O)CO)C(O)=C1O [Ascorbic acid]
- FRAP [2]: 4794.7 ± 5.507 µM FeSO4/g extract

Compound: tannic acid
- Hyaluronidase inhibition IC50 [3]: 30.652 ± 0.626 µg/mL

Compound: O=C(O[C@@H]1Cc2c(O)cc(O)cc2O[C@@H]1c1cc(O)c(O)c(O)c1)c1cc(O)c(O)c(O)c1 [EGCG, epigallocatechin gallate]
- Collagenase inhibition IC50 [4]: 33.662 ± 0.302 µg/mL
- Elastase inhibition IC50 [5]: 33.334 ± 0.299 µg/mL
